Source: ChEMBL document CHEMBL1140930 (J Med Chem, 2009)

Tests used:
K562 = test: Antiproliferative activity against human K562 cells after 48 hrs; assay type: functional, cell-based; settings: K562, 48 h
Summary of the method: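 K562 cells (RPMI 1640, 10% FBS, 37 °C, 5% CO2) plated at 2 × 10⁵ cells/mL. Compounds dissolved in DMSO/methanol 1:1, vehicle 0.5%. Cells counted in a Neubauer chamber after 48 h and expressed as % of untreated control. Triplicate wells, three experiments. IC50 from nonlinear regression.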

Tubulin = Tubulin (Sus scrofa, UniProt P02554+P02550); test: Inhibition of pig brain tubulin polymerization after 30 mins by turbidimetric assay
Summary of the method: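 Microtubule protein from porcine brain (80–90% tubulin, 10–20% MAPs), purified by two disassembly/reassembly cycles. Assay buffer: 20 mM PIPES pH 6.8, 80 mM NaCl, 0.5 mM MgCl2, 1 mM EGTA, 1 mM DTT. Protein at 1.2 mg/mL with 0.6 mM GTP final, 1% DMSO final, 37 °C.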

[1] = Antiproliferative activity against human KB/HeLa cells by XTT assay; assay type: functional, cell-based
Summary of the method: (§1)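 XTT metabolic read-out. Cells seeded at 1 × 10³–8 × 10⁴ cells/well for logarithmic growth and exposed to graded concentrations for 48 h. At least two replicates. IC50 from nonlinear regression of dose-response curves. LT12/MDR: rat LT12 with ectopic human MDR-1. L1210/VCR: MDR-1 expressing, MRP-1 negative.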

SK-OV-3 = test: Antiproliferative activity against human SKOV3 cells by XTT assay; assay type: functional, cell-based
Summary of the method: (§2)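 XTT metabolic-activity read-out of proliferation. Cells were seeded at 1 × 10³-8 × 10⁴ cells/well for logarithmic growth and exposed to a range of compound concentrations for 48 h. IC50 came from nonlinear regression of dose-response curves, with at least two replicates. The P388/Adr subline was doxorubicin-selected with elevated MDR-1.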

RKO [2] = test: Antiproliferative activity against human RKO cells containing ecdysone-inducible expression vector of p27kipl by XTT assay; assay type: functional, cell-based
Summary of the method: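 RKO cells carried an ecdysone-inducible p27Kip1 vector and were tested with and without induction. On day 1 they were plated with or without 3 µM ponasterone A, which gives G1 arrest, at 2 × 10⁴ cells/well induced or 6 × 10³ not induced, then held 24 h at 37 °C. Compound was then added for 48 h at 37 °C, followed by a standard XTT assay. IC50 came from nonlinear regression, n ≥ 2.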

RKO [3] = test: Antiproliferative activity against human RKO cells by XTT assay; assay type: functional, cell-based
Summary of the method: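 RKO colon cells with ecdysone-inducible p27Kip1. Day 1: plated with or without 3 µM ponasterone A for 24 h, giving G1 arrest when induced (2 × 10⁴ cells/well induced; 6 × 10³ not induced). Day 2: compound added (DMSO control) for 48 h at 37 °C, then standard XTT. At least duplicate. IC50 by nonlinear regression.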

NCI-H460 = test: Antiproliferative activity against human NCI-H460 cells by XTT assay; assay type: functional, cell-based; summary of the method: as §1
SF-268 = test: Antiproliferative activity against human SF268 cells by XTT assay; assay type: functional, cell-based; summary of the method: as §1
[4] = Cell cycle arrest in human KB/HeLa cells assessed as S phase accumulation at 3.16 nM after 24 hrs by FACS analysis; assay type: functional, cell-based
Summary of the method: (§3)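 Subconfluent KB/HeLa cells exposed to a range of compound concentrations for 24 h at 37 °C, then detached and fixed in 70% ethanol. DNA stained with propidium iodide after RNase digestion and measured by flow cytometry. Cell-cycle phase fractions taken from cell cycle analysis software. At least two replicates.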

[5] = Cell cycle arrest in human KB/HeLa cells assessed as G1 phase accumulation at 3.16 nM after 24 hrs by FACS analysis; assay type: functional, cell-based; summary of the method: as §3
[6] = Cell cycle arrest in human KB/HeLa cells assessed as G2/M phase accumulation at 316 nM after 24 hrs by FACS analysis; assay type: functional, cell-based; summary of the method: as §3
[7] = Cell cycle arrest in human KB/HeLa cells assessed as G1 phase accumulation at 31.6 nM after 24 hrs by FACS analysis; assay type: functional, cell-based; summary of the method: as §3
[8] = Cell cycle arrest in human KB/HeLa cells assessed as G1 phase accumulation at 100 nM after 24 hrs by FACS analysis; assay type: functional, cell-based; summary of the method: as §3
[9] = Cell cycle arrest in human KB/HeLa cells assessed as G2/M phase accumulation at 0.3 nM after 24 hrs by FACS analysis; assay type: functional, cell-based; summary of the method: as §3
[10] = Cell cycle arrest in human KB/HeLa cells assessed as S phase accumulation at 100 nM after 24 hrs by FACS analysis; assay type: functional, cell-based; summary of the method: as §3
[11] = Cell cycle arrest in human KB/HeLa cells assessed as G2/M phase accumulation after 24 hrs by FACS analysis; assay type: functional, cell-based; summary of the method: as §3
[12] = Cell cycle arrest in human KB/HeLa cells assessed as S phase accumulation at 1 nM after 24 hrs by FACS analysis; assay type: functional, cell-based; summary of the method: as §3
[13] = Cell cycle arrest in human KB/HeLa cells assessed as S phase accumulation at 316 nM after 24 hrs by FACS analysis; assay type: functional, cell-based; summary of the method: as §3
[14] = Cell cycle arrest in human KB/HeLa cells assessed as G2/M phase accumulation at 1 nM after 24 hrs by FACS analysis; assay type: functional, cell-based; summary of the method: as §3
[15] = Cell cycle arrest in human KB/HeLa cells assessed as G1 phase accumulation at 1 nM after 24 hrs by FACS analysis; assay type: functional, cell-based; summary of the method: as §3
[16] = Cell cycle arrest in human KB/HeLa cells assessed as G2/M phase accumulation at 100 nM after 24 hrs by FACS analysis; assay type: functional, cell-based; summary of the method: as §3
[17] = Cell cycle arrest in human KB/HeLa cells assessed as S phase accumulation at 31.6 nM after 24 hrs by FACS analysis; assay type: functional, cell-based; summary of the method: as §3
[18] = Cell cycle arrest in human KB/HeLa cells assessed as S phase accumulation at 10 nM after 24 hrs by FACS analysis; assay type: functional, cell-based; summary of the method: as §3
[19] = Cell cycle arrest in human KB/HeLa cells assessed as G1 phase accumulation at 316 nM after 24 hrs by FACS analysis; assay type: functional, cell-based; summary of the method: as §3
[20] = Cell cycle arrest in human KB/HeLa cells assessed as G1 phase accumulation at 0.3 nM after 24 hrs by FACS analysis; assay type: functional, cell-based; summary of the method: as §3
[21] = Cell cycle arrest in human KB/HeLa cells assessed as G2/M phase accumulation at 10 nM after 24 hrs by FACS analysis; assay type: functional, cell-based; summary of the method: as §3
[22] = Cell cycle arrest in human KB/HeLa cells assessed as S phase accumulation at 0.3 nM after 24 hrs by FACS analysis; assay type: functional, cell-based; summary of the method: as §3
[23] = Cell cycle arrest in human KB/HeLa cells assessed as G1 phase accumulation at 10 nM after 24 hrs by FACS analysis; assay type: functional, cell-based; summary of the method: as §3
[24] = Cell cycle arrest in human KB/HeLa cells assessed as G2/M phase accumulation at 31.6 nM after 24 hrs by FACS analysis; assay type: functional, cell-based; summary of the method: as §3
[25] = Cell cycle arrest in human KB/HeLa cells assessed as G2/M phase accumulation at 3.16 nM after 24 hrs by FACS analysis; assay type: functional, cell-based; summary of the method: as §3
[26] = Antiproliferative activity against rat LT12 cells ectopic expression of human MDR1 after 48 hrs by XTT assay; assay type: functional, cell-based; settings: LT12, 48 h; summary of the method: as §1
P388 [27] = test: Antiproliferative activity against mouse P388 cells after 48 hrs by XTT assay; assay type: functional, cell-based; settings: P388, 48 h; summary of the method: as §2
P388 [28] = test: Antiproliferative activity against doxorubicin-resistant mouse P388 cells expressing MDR1 protein after 48 hrs by XTT assay; assay type: functional, cell-based; settings: P388, 48 h; summary of the method: as §2
L1210 = test: Antiproliferative activity against vincristine-resistance MRP1 negative mouse L1210 cells expressing human MDR1 after 48 hrs by XTT assay; assay type: functional, cell-based; settings: L1210, 48 h; summary of the method: as §1
[29] = Antiproliferative activity against rat LT12 cells after 48 hrs by XTT assay; assay type: functional, cell-based; settings: LT12, 48 h; summary of the method: as §2

COc1ccc(C(=O)C(O)C2c3ccccc3C(=O)c3ccccc32)cc1 (configuration not stated)
IC50 (K562): 18000 nM
IC50 (Tubulin): > 10000 nM

COC(=O)C=C1c2ccccc2C(=O)c2ccccc21
IC50 (K562): 6000 nM

Cc1ccc(C(=O)C=C2c3ccccc3C(=O)c3ccccc32)cc1
IC50 (K562): 640 nM
IC50 (Tubulin): 1100 nM

COc1cccc(OC)c1OC(=O)C=C1c2ccccc2C(=O)c2ccccc21
IC50 (K562): 1640 nM
IC50 (Tubulin): 10000 nM

O=C(C=C1c2ccccc2C(=O)c2ccccc21)c1ccc(O)c(O)c1
IC50 [1]: 270 nM
IC50 (SK-OV-3): 160 nM
IC50 (RKO [2]): > 9000 nM
IC50 (RKO [3]): 240 nM
IC50 (NCI-H460): 430 nM
IC50 (SF-268): 220 nM
IC50 (K562): 160 nM
IC50 (Tubulin): 2600 nM

COc1ccc(C(=O)C=C2c3ccccc3C(O)c3ccccc32)cc1 (configuration not stated)
IC50 (K562): 210 nM
IC50 (Tubulin): 1200 nM

COc1cc(C(=O)C(O)C2c3ccccc3C(=O)c3ccccc32)cc(OC)c1OC (configuration not stated)
IC50 (K562): 21000 nM
IC50 (Tubulin): > 10000 nM

O=C(C=C1c2ccccc2C(=O)c2ccccc21)c1ccccc1
IC50 (K562): 3600 nM
IC50 (Tubulin): 5000 nM

COc1cc2c(c(OC)c1OC)-c1ccc(OC)c(=O)cc1[C@@H](NC(C)=O)CC2 [COLCHICINE]
Activity [4]: 25.1%
Activity [5]: 64.3%
Activity [6]: 94.5%
Activity [7]: 0.5%
Activity [8]: 0.3%
IC50 [1]: 10 nM
Activity [9]: 10.1%
Activity [10]: 5.1%
EC50 [11]: 14 nM
Activity [12]: 25.4%
Activity [13]: 5.2%
Activity [14]: 10%
Activity [15]: 64.7%
Activity [16]: 94.7%
Activity [17]: 11.9%
IC50 (SK-OV-3): 10 nM
IC50 (RKO [2]): > 3000 nM
Activity [18]: 35.7%
Activity [19]: 0.3%
Activity [20]: 63.3%
Activity [21]: 32.1%
IC50 (RKO [3]): 10 nM
IC50 (NCI-H460): 10 nM
Activity [22]: 26.6%
IC50 (SF-268): 10 nM
Activity [23]: 32.2%
Activity [24]: 87.6%

COC(=O)Nc1nc2cc(C(=O)c3cccs3)ccc2[nH]1 [NOCODAZOLE]
Activity [4]: 24.8%
Activity [5]: 64.6%
Activity [6]: 93.2%
Activity [7]: 64.4%
Activity [25]: 10.6%
Activity [8]: 22.3%
IC50 [1]: 140 nM
Activity [10]: 26.1%
EC50 [11]: 91 nM
Activity [12]: 23.6%
Activity [13]: 6%
Activity [14]: 11.1%
Activity [15]: 65.2%
IC50 [26]: 400 nM
Activity [16]: 51.4%
IC50 (P388 [27]): 40 nM
Activity [17]: 25.7%
IC50 (RKO [2]): > 10000 nM
Activity [18]: 25.7%
Activity [19]: 0.9%
Activity [21]: 10%
IC50 (P388 [28]): > 5000 nM
Activity [23]: 64.2%
IC50 (L1210): > 5000 nM
IC50 [29]: 6 nM
Activity [24]: 9.9%

CC(=O)O[C@H]1C(=O)[C@@]2(C)[C@H]([C@H](OC(=O)c3ccccc3)[C@]3(O)C[C@H](OC(=O)[C@H](O)[C@@H](NC(=O)c4ccccc4)c4ccccc4)C(C)=C1C3(C)C)[C@]1(OC(C)=O)CO[C@@H]1C[C@@H]2O [PACLITAXEL]
Activity [4]: 27%
Activity [5]: 63.6%
Activity [6]: 90.8%
Activity [7]: 31.1%
Activity [25]: 9.4%
Activity [8]: 1.2%
IC50 [1]: 30 nM
Activity [10]: 11%
EC50 [11]: 49 nM
Activity [12]: 26.7%
Activity [13]: 8.9%
Activity [14]: 10.1%
Activity [15]: 63.2%
IC50 [26]: 50 nM
Activity [16]: 87.9%
IC50 (P388 [27]): 70 nM
Activity [17]: 49.9%
IC50 (SK-OV-3): 50 nM
IC50 (RKO [2]): > 10000 nM
Activity [18]: 26.6%
Activity [19]: 0.3%
Activity [21]: 8.5%
IC50 (RKO [3]): 20 nM
IC50 (NCI-H460): 70 nM
IC50 (P388 [28]): 50 nM
IC50 (SF-268): 50 nM
Activity [23]: 64.8%
IC50 (L1210): 70 nM
IC50 [29]: 300 nM
Activity [24]: 19%

CC[C@]1(O)C[C@@H]2CN(CCc3c([nH]c4ccccc34)[C@@](C(=O)OC)(c3cc4c(cc3OC)N(C)[C@H]3[C@@](O)(C(N)=O)[C@H](O)[C@]5(CC)C=CCN6CC[C@]43[C@@H]65)C2)C1 [VINDESINE]
IC50 [26]: 260 nM
IC50 (L1210): > 5000 nM
IC50 [29]: 200 nM
